Experimental data: ChEMBL document CHEMBL3232793, “Fused heterocyclic compounds bearing bridgehead nitrogen as potent HIV-1 NNRTIs. Part 1: design, synthesis and biological evaluation of novel 5,7-disubstituted pyrazolo[1,5-a]pyrimidine derivatives” (Bioorg Med Chem, 2014)

Tests used:
[1] = biological target: Human immunodeficiency virus type 1 reverse transcriptase (Human immunodeficiency virus 1, UniProt Q72547); experiment: Inhibition of recombinant HIV1 reverse transcriptase assessed as inhibition of biotin-dUTP incorporation in to poly [A] x oligo[dT]15 by ELISA
Summary of the method: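 Colorimetric kit (Roche) ELISA. Homopolymer template/primer bound to the microplate, with biotin-dUTP as the labelled nucleotide and 4 ng recombinant HIV-1 RT per well. Compounds tested at several concentrations.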

[2] = Selectivity index, ratio of compound activity for human HeLa cells to EC50 for wild type HIV1; format: toxicity, cell-based; conditions: read-out: Selectivity Index
[3] = system: Human immunodeficiency virus 1; experiment: Antiviral activity against wild type HIV1 infected in human Hela-JC53 cells assessed as inhibition of viral replication by luciferase reporter gene assay; format: functional, organism-based; conditions: Human immunodeficiency virus 1, Hela-JC53
[4] = system: Human immunodeficiency virus 1; experiment: Antiviral activity against NNRTI-resistant HIV1 harboring K103N mutant infected in human Hela-JC53 cells assessed as inhibition of viral replication by luciferase reporter gene assay relative wild type HIV1; format: functional
[5] = system: Human immunodeficiency virus 1; experiment: Antiviral activity against NNRTI-resistant HIV1 harboring Y181C mutant infected in human Hela-JC53 cells assessed as inhibition of viral replication by luciferase reporter gene assay relative wild type HIV1; format: functional
[6] = Selectivity index, ratio of CC50 for human MT4 cells to EC50 for HIV1 3B; format: toxicity, cell-based; conditions: read-out: Ratio CC50/EC50
Summary of the method: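 Selectivity index = CC50 (mock-infected MT-4 cells) / EC50 (IIIB or ROD protection). Both values come from the same 5-day MTT assay run in parallel triplicate wells.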

[7] = Cytotoxicity against human MT4 cells assessed as cell viability by MTT assay; format: cell-based
Summary of the method: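 Mock-infected MT-4 cells at 6 × 10⁵ cells/mL, run in parallel triplicate wells with the infected series. Compounds given as serial five-fold dilutions. MTT viability read spectrophotometrically at day 5.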

[8] = system: Human immunodeficiency virus 2; experiment: Antiviral activity against HIV2 ROD infected in human MT4 cells assessed as virus-induced cytopathic effect by MTT assay; format: functional, organism-based; conditions: Human immunodeficiency virus 2, ISOLATE ROD
Summary of the method: (§1)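 MT-4 cells, resuspended at 6 × 10⁵ cells/mL, infected with HIV-1 IIIB or HIV-2 ROD at 100–300 CCID50. Compounds added at assay start as serial five-fold dilutions in triplicate wells. Viability read spectrophotometrically by MTT 5 days after infection.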

[9] = system: Human immunodeficiency virus 1; experiment: Antiviral activity against HIV1 3B infected in human MT4 cells assessed as virus-induced cytopathic effect by MTT assay; format: functional, organism-based; conditions: Human immunodeficiency virus 1, 3B; summary of the method: as §1

SMILES	selectivity ratio [2]	EC50 [3]	fold change (FC) [4]	fold change (FC) [5]	CC50 [7]	further results
Cc1cc(C)c(Oc2cc(Nc3ccc(C#N)cc3)nc3ccnn23)c(C)c1						IC50 [1]: 2260 nM
Cc1cc(C#N)cc(C)c1Oc1nc(Nc2ccc(C#N)cc2)nc2[nH]ccc12	> 50000	0.9 nM	11	11		
Cc1cc(C#N)cc(C)c1Oc1nc(Nc2ccc(C#N)cc2)nc2cc[nH]c12	> 50000	0.8 nM	3.8	3.8		
CC(C)Nc1cccnc1N1CCN(C(=O)c2cc3cc(NS(C)(=O)=O)ccc3[nH]2)CC1 [DELAVIRDINE]					> 43800 nM	selectivity ratio [6]: > 277
Cc1cc(C#N)cc(C)c1Oc1nc(Nc2ccc(C#N)cc2)nc(N)c1Br [ETRAVIRINE]					> 4600 nM	EC50 [8]: 11 nM
Cc1ccnc2c1NC(=O)c1cccnc1N2C1CC1 [NEVIRAPINE]					> 15000 nM	EC50 [9]: 170 nM
